# Source: ChEMBL document CHEMBL2380272, “Biological evaluation of bisbenzaldehydes against four Mycobacterium species” (Eur J Med Chem, 2013)
# What was measured:
# [1] = Genotoxicity in human HepG2/C3A cells assessed as DNA fragmentation at 10 uM after 24 hrs by alkaline comet assay (reference value: 6.65%); assay type: toxicity, cell-based
# In short: (§1)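 Alkaline comet assay. C3A cells, 40,000/well, recovered overnight, then exposed 24 h at 37 °C, 5% CO2 to 0.1–10 µM final, diluted in DMEM + 10% FCS from 1 mM DMSO stock. Cells embedded in low-melting agarose, lysed 1 h, denatured 40 min at pH > 13, electrophoresed 20 min at 300 mA, about 17 °C. Gel red stain, % tail DNA scored by fluorescence microscopy. EMS 0.5 and 0.75 mM as positive control. Mann–Whitney U test.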
# [2] = tested on: Mycobacterium tuberculosis; assay: Antimycobacterial activity against Mycobacterium tuberculosis H37Rv infected in mouse J774.A1 cells at 1 MOI assessed as intracellular bacterial growth inhibition at 1 uM after 1 hr by luciferase reporter gene assay relative to control; assay type: functional; conditions: J774.A1, 1 h, read-out: GI
# [3] = Cytotoxicity against human HepG2/C3A cells assessed as cell viability at 180 uM after 24 hrs by neutral red uptake assay relative to control; assay type: cell-based; conditions: read-out: Activity
# In short: (§2)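 C3A cells grown in DMEM + 10% FCS, 40 000 cells/well, recovered overnight at 37 °C, 5% CO2. Exposed 24 h to serial dilutions in DMEM + 10% FCS from 18 mM DMSO stocks, DMSO limited to 1%. Neutral red added for 3 h, cells washed, dye extracted with ethanol/acetic acid (50%/1%), OD read at 540 nm with 620 nm reference. Viability expressed as % of untreated cells.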
# [4] = tested on: Mycobacterium tuberculosis; assay: Antimycobacterial activity against Mycobacterium tuberculosis H37Rv ATCC 27294 assessed as growth inhibition after 6 days by luciferase reporter gene assay; assay type: functional; conditions: H37Rv ATCC 27294, 144 h
# In short: (§3)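 Mycobacteria carrying the pSMT1 luciferase reporter plasmid. Compounds came from 10 mM DMSO stocks and were serially diluted in 7H9 + 10% FCS. Thawed bacteria were filtered, recovered 1 h at 37 °C, then added at 50 000 RLU/mL. After 6 days of culture, light was read for 10 s after adding 1% n-decanal. Triplicates were run, and MIC50 was the concentration giving 50% growth inhibition.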
# [5] = tested on: Mycobacterium tuberculosis; assay: Antimycobacterial activity against Mycobacterium tuberculosis H37Rv infected in mouse J774.A1 cells at 1 MOI assessed as intracellular bacterial growth inhibition at 0.1 uM after 1 hr by luciferase reporter gene assay relative to control; assay type: functional; conditions: J774.A1, 1 h, read-out: GI
# [6] = tested on: Salmonella typhimurium; assay: Genotoxicity in recombinant Salmonella typhimurium TA104 expressing Vibrio fisheri luxabcd genes under transcriptional control of recN2-4 promoter assessed as concentration required to cause DNA damage measured every 5 mins for 4 hrs by vitotox assay in presence of S9 fraction; assay type: toxicity, organism-based; conditions: salmonella enterica subsp. enterica serovar typhimurium, s9, 4 h
# In short: (§4)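 VITOTOX genox strain TA104 recN2-4 (recN promoter driving lux). Grown 16 h at 36 °C in poor LB, diluted 125-fold and shaken 1 h, then diluted 10-fold; rat aroclor S9 added for +S9 runs. Incubated at 30 °C with light read every 5 min for 4 h. Signal/noise = exposed over unexposed light. Highest concentration tested 10 µM.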
# [7] = tested on: Mycobacterium tuberculosis; assay: Antimycobacterial activity against Mycobacterium tuberculosis H37Rv ATCC 27294 assessed as growth inhibition at 1 uM after 6 days by luciferase reporter gene assay relative to control; assay type: functional; conditions: H37Rv ATCC 27294, 144 h, read-out: GI
# In short: (§5)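 Luminescent M. tb H37Rv (hsp60-driven luciferase) in 7H9 + 10% FCS was seeded at 50 000 RLU/mL. Compounds were tested at 10, 1 and 0.1 µM from 10 mM DMSO stocks. After 6 days, luminescence was read with 1% n-decanal. Growth inhibition (%) was expressed against untreated culture, with triplicates.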
# [8] = Toxicity in recombinant Salmonella typhimurium TA104 expressing luxabcd genes under transcriptional control of constitutive pr1 promoter assessed as concentration required to reduce cell viability measured every 5 mins for 4 hrs by vitotox assay in presence of S9 fraction; assay type: organism-based; conditions: salmonella enterica subsp. enterica serovar typhimurium; read-out: Activity
# In short: (§6)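 Cytox strain TA104 pr1 (constitutive promoter driving lux), run alongside the genox strain. Grown in poor LB at 36 °C for 16 h, diluted 125-fold and shaken 1 h, then diluted 10-fold, with or without aroclor-rat S9. Luminescence read at 30 °C every 5 min over 4 h; a drop in light signal indicates reduced viability. Top concentration 10 µM.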
# [9] = tested on: Mycobacterium tuberculosis; assay: Antimycobacterial activity against Mycobacterium tuberculosis H37Rv ATCC 27294 assessed as growth inhibition at 0.1 uM after 6 days by luciferase reporter gene assay relative to control; assay type: functional; conditions: H37Rv ATCC 27294, 144 h, read-out: GI; in short: as §5
# [10] = Cytotoxicity against human HepG2/C3A cells assessed as cell viability at 60 uM after 24 hrs by neutral red uptake assay relative to control; assay type: cell-based; conditions: read-out: Activity; in short: as §2
# [11] = Genotoxicity in human HepG2/C3A cells assessed as DNA fragmentation at 0.1 uM after 24 hrs by alkaline comet assay (reference value: 6.65%); assay type: toxicity, cell-based; in short: as §1
# [12] = tested on: Salmonella typhimurium; assay: Genotoxicity in recombinant Salmonella typhimurium TA104 expressing Vibrio fisheri luxabcd genes under transcriptional control of recN2-4 promoter assessed as concentration required to cause DNA damage measured every 5 mins for 4 hrs by vitotox assay in absence of S9 fraction; assay type: toxicity, organism-based; conditions: salmonella enterica subsp. enterica serovar typhimurium; in short: as §4
# [13] = tested on: Salmonella typhimurium; assay: Toxicity in recombinant Salmonella typhimurium TA104 expressing luxabcd genes under transcriptional control of constitutive pr1 promoter assessed as concentration required to reduce cell viability measured every 5 mins for 4 hrs by vitotox assay in absence of S9 fraction; assay type: organism-based; conditions: salmonella enterica subsp. enterica serovar typhimurium; in short: as §6
# [14] = Selectivity index, ratio of NI50 for human HepG2/C3A cells to MIC50 for Mycobacterium tuberculosis H37Rv ATCC 27294; assay type: functional
# [15] = tested on: Mycobacterium avium subsp. paratuberculosis; assay: Antimycobacterial activity against Mycobacterium avium subsp. paratuberculosis ATCC 19698 assessed as growth inhibition after 6 days by luciferase reporter gene assay; assay type: functional; conditions: ATCC 19698, 144 h; in short: as §3
# [16] = Potency index, ratio of MIC50 for Mycobacterium avium subsp. paratuberculosis ATCC 19698 to MIC50 for Mycobacterium bovis AN5; assay type: functional
# [17] = tested on: Mycobacterium tuberculosis; assay: Antimycobacterial activity against Mycobacterium tuberculosis H37Rv infected in mouse J774.A1 cells at 1 MOI assessed as intracellular bacterial growth inhibition at 10 uM after 1 hr by luciferase reporter gene assay relative to control; assay type: functional; conditions: J774.A1, 1 h, read-out: GI
# [18] = tested on: Mycobacterium tuberculosis; assay: Antimycobacterial activity against Mycobacterium tuberculosis H37Rv ATCC 27294 assessed as growth inhibition at 10 uM after 6 days by luciferase reporter gene assay relative to control; assay type: functional; conditions: H37Rv ATCC 27294, 144 h, read-out: GI; in short: as §5
# [19] = Cytotoxicity against human HepG2/C3A cells assessed as cell viability at 120 uM after 24 hrs by neutral red uptake assay relative to control; assay type: cell-based; conditions: read-out: Activity; in short: as §2
# [20] = Genotoxicity in human HepG2/C3A cells assessed as DNA fragmentation at 1 uM after 24 hrs by alkaline comet assay (reference value: 6.65%); assay type: toxicity, cell-based; in short: as §1
# [21] = tested on: Mycobacterium ulcerans; assay: Antimycobacterial activity against Mycobacterium ulcerans 1615 assessed as growth inhibition after 6 days by luciferase reporter gene assay; assay type: functional; conditions: Mycobacterium ulcerans, 1615, 144 h
# In short: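 M. ulcerans 1615 carrying pSMT1 luciferase reporter plasmid, stock grown as surface pellicle on Sauton medium, cultured at 32 °C. Serial compound dilutions in 7H9 + 10% FCS from 10 mM DMSO stocks, tested in triplicate. Filtered bacteria added at 50 000 RLU/mL. After 6 days, wells collected and washed with PBS, 1% n-decanal in ethanol added, light read over 10 s. MIC50 = concentration giving 50% inhibition versus untreated.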
# [22] = Genotoxicity in human HepG2/C3A cells assessed as DNA fragmentation at 0.3 uM after 24 hrs by alkaline comet assay (reference value: 6.65%); assay type: toxicity, cell-based; in short: as §1
# [23] = Potency index, ratio of MIC50 for Mycobacterium avium subsp. avium ATCC 15769 to MIC50 for Mycobacterium bovis AN5; assay type: functional
# [24] = Genotoxicity in human HepG2/C3A cells assessed as DNA fragmentation at 3 uM after 24 hrs by alkaline comet assay (reference value: 6.65%); assay type: toxicity, cell-based; in short: as §1
# [25] = Antimycobacterial activity against Mycobacterium avium subsp. avium ATCC 15769 assessed as growth inhibition after 6 days by luciferase reporter gene assay; assay type: functional; conditions: ATCC 15769, 144 h; in short: as §3
smiles,measurement,setting,value
O=Cc1ccc(OCCCCCCCCCCCCOc2ccc(C=O)cc2)cc1,Activity,[1],6.97%
same,percent inhibition of intracellular bacterial growth at 1 µM,[2],53.1%
same,"viability at 24 h, 180 µM",[3],68.1%
same,MIC50,[4],0.52 µM
same,intracellular bacterial growth inhibition at 0.1 µM,[5],13.5%
same,Activity,[6],> 10 µM
same,inhibition of growth at 1 µM,[7],81%
same,MCC at 4 h,[8],> 10 µM
same,inhibition of growth at 0.1 µM,[9],26%
same,"viability at 24 h, 60 µM",[10],101%
same,Activity,[11],5.72%
same,Activity,[12],> 10 µM
same,Activity,[13],> 10 µM
same,Selectivity Index,[14],>346.2
same,MIC50,[15],4.75 µM
same,Ratio,[16],5
same,intracellular bacterial growth inhibition at 10 µM,[17],74%
same,inhibition of growth at 10 µM,[18],100%
same,"viability at 24 h, 120 µM",[19],89.9%
same,Activity,[20],7.62%
same,MIC50,[21],8.21 µM
same,Activity,[22],7.64%
same,Ratio,[23],5
same,Activity,[24],7.44%
same,MIC50,[25],5.01 µM
